Laboratory results as given in ChEMBL document CHEMBL1133591, “Potent derivatives of glucagon-like peptide-1 with pharmacokinetic properties suitable for once daily administration” (J Med Chem, 2000).
Numbered stars: 1 amine (or outer) side, 2 acyl side, 3 side chain; on linkers, the order of the positions; unused ones are H or OH. Side chains are listed from the residue outwards. Peptide text beside a SMILES is read from it. * marks the point of attachment. ξ: configuration not given here. ξγGlu = O=C(O)C(CCC(=O)[*:2])N[*:1]; Palmitoyl = CCCCCCCCCCCCCCCC(=O)*

target: Glucagon-like peptide 1 receptor (Homo sapiens, UniProt P43220); experiment: Potency measured using recombinant human GLP-1 receptor expressed in Baby Hamster Kidney (BHK)cells; type: cell-based; conditions: not given
Sequence (P43220 whole entry): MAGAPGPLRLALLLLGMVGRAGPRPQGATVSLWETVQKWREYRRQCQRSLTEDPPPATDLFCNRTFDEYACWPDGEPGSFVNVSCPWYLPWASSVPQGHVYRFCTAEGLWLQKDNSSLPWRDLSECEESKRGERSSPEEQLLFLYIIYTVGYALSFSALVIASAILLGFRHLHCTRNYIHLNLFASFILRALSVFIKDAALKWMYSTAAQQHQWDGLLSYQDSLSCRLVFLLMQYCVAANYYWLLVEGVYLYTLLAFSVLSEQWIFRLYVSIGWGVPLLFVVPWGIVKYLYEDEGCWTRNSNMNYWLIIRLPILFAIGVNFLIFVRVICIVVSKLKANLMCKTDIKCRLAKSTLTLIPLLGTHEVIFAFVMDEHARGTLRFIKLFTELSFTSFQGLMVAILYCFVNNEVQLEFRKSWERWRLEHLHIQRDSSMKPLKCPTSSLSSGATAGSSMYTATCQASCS

| SMILES | EC50 [nM] |
| --- | --- |
| CCCCCCCCCCCCCCCC(=O)NC(CCC(=O)NCCCC[C@H](NC(=O)[C@H](CCCN=C(N)N)NC(=O)[C@H](C)NC(=O)[C@H](C)NC(=O)[C@H](CCC(N)=O)NC(=O)CNC(=O)[C@H](CCC(=O)O)NC(=O)[C@H](CC(C)C)NC(=O)[C@H](Cc1ccc(O)cc1)NC(=O)[C@H](CO)NC(=O)[C@H](CO)NC(=O)[C@@H](NC(=O)[C@H](CC(=O)O)NC(=O)[C@H](CO)NC(=O)[C@@H](NC(=O)[C@H](Cc1ccccc1)NC(=O)[C@@H](NC(=O)CNC(=O)[C@H](CCC(=O)O)NC(=O)[C@H](C)NC(=O)[C@@H](N)Cc1c[nH]cn1)[C@@H](C)O)[C@@H](C)O)C(C)C)C(=O)N[C@@H](Cc1ccccc1)C(=O)N[C@H](C(=O)N[C@@H](C)C(=O)N[C@@H](Cc1c[nH]c2ccccc12)C(=O)N[C@@H](CC(C)C)C(=O)N[C@H](C(=O)N[C@@H](CCCN=C(N)N)C(=O)NCC(=O)N[C@@H](CCCN=C(N)N)C(=O)NCC(=O)O)C(C)C)[C@@H](C)CC)C(=O)O (stereo not given in full) (H-HAEGTFTSDVSSYLEGQAARK([ξγGlu-Palmitoyl])FIAWLVRGRG-OH) | 0.0363 |

test system: not listed separately; experiment: Plasma half life was determined in pigs; type: ADME, organism-based, Sus scrofa; conditions: pig
Summary of the method: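 Landrace × Duroc × Yorkshire pigs, 25–50 kg, two per compound; single sc dose, 0.5 nmol/kg for analogues, 15 nmol/kg for GLP-1. Jugular catheter blood at 0–72 h, extra early samples for GLP-1; EDTA/aprotinin/bacitracin-stabilized plasma. Unextracted plasma assayed by N-terminal-specific GLP-1 radioimmunoassay against spiked pig-plasma calibrators; half-life calculated per pig, reported as mean ± SD.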

| SMILES | half-life [h] |
| --- | --- |
| CCCCCCCCCCCC(=O)NC(CCC(=O)NCCCC[C@H](NC(=O)[C@H](C)NC(=O)[C@H](C)NC(=O)[C@H](CCC(N)=O)NC(=O)CNC(=O)[C@H](CCC(=O)O)NC(=O)[C@H](CC(C)C)NC(=O)[C@H](Cc1ccc(O)cc1)NC(=O)[C@H](CO)NC(=O)[C@H](CO)NC(=O)[C@@H](NC(=O)[C@H](CC(=O)O)NC(=O)[C@H](CO)NC(=O)[C@@H](NC(=O)[C@H](Cc1ccccc1)NC(=O)[C@@H](NC(=O)CNC(=O)[C@H](CCC(=O)O)NC(=O)[C@H](C)NC(=O)[C@@H](N)Cc1c[nH]cn1)[C@@H](C)O)[C@@H](C)O)C(C)C)C(=O)N[C@@H](CCC(=O)O)C(=O)N[C@@H](Cc1ccccc1)C(=O)N[C@H](C(=O)N[C@@H](C)C(=O)N[C@@H](Cc1c[nH]c2ccccc12)C(=O)N[C@@H](CC(C)C)C(=O)N[C@H](C(=O)N[C@@H](CCCN=C(N)N)C(=O)NCC(=O)N[C@@H](CCCN=C(N)N)C(=O)NCC(=O)O)C(C)C)[C@@H](C)CC)C(=O)O (stereo not given in full) | 15 |
| CCCCCCCCCCCCCCCC(=O)N[C@@H](CCC(=O)NCCCC[C@H](NC(=O)[C@H](C)NC(=O)[C@H](C)NC(=O)[C@H](CCC(N)=O)NC(=O)CNC(=O)[C@H](CCC(=O)O)NC(=O)[C@H](CC(C)C)NC(=O)[C@H](Cc1ccc(O)cc1)NC(=O)[C@H](CO)NC(=O)[C@H](CO)NC(=O)[C@@H](NC(=O)[C@H](CC(=O)O)NC(=O)[C@H](CO)NC(=O)[C@@H](NC(=O)[C@H](Cc1ccccc1)NC(=O)[C@@H](NC(=O)CNC(=O)[C@H](CCC(=O)O)NC(=O)[C@H](C)NC(=O)[C@@H](N)Cc1cnc[nH]1)[C@@H](C)O)[C@@H](C)O)C(C)C)C(=O)N[C@@H](CCC(=O)O)C(=O)N[C@@H](Cc1ccccc1)C(=O)N[C@H](C(=O)N[C@@H](C)C(=O)N[C@@H](Cc1c[nH]c2ccccc12)C(=O)N[C@@H](CC(C)C)C(=O)N[C@H](C(=O)N[C@@H](CCCNC(=N)N)C(=O)NCC(=O)N[C@@H](CCCNC(=N)N)C(=O)NCC(=O)O)C(C)C)[C@@H](C)CC)C(=O)O | 14 |
| CCCCCCCCCCCCCCCC(=O)NCCC(=O)NCCCC[C@H](NC(=O)[C@H](C)NC(=O)[C@H](C)NC(=O)[C@H](CCC(N)=O)NC(=O)CNC(=O)[C@H](CCC(=O)O)NC(=O)[C@H](CC(C)C)NC(=O)[C@H](Cc1ccc(O)cc1)NC(=O)[C@H](CO)NC(=O)[C@H](CO)NC(=O)[C@@H](NC(=O)[C@H](CC(=O)O)NC(=O)[C@H](CO)NC(=O)[C@@H](NC(=O)[C@H](Cc1ccccc1)NC(=O)[C@@H](NC(=O)CNC(=O)[C@H](CCC(=O)O)NC(=O)[C@H](C)NC(=O)[C@@H](N)Cc1c[nH]cn1)[C@@H](C)O)[C@@H](C)O)C(C)C)C(=O)N[C@@H](CCC(=O)O)C(=O)N[C@@H](Cc1ccccc1)C(=O)N[C@H](C(=O)N[C@@H](C)C(=O)N[C@@H](Cc1c[nH]c2ccccc12)C(=O)N[C@@H](CC(C)C)C(=O)N[C@H](C(=O)N[C@@H](CCCN=C(N)N)C(=O)NCC(=O)N[C@@H](CCCN=C(N)N)C(=O)NCC(=O)O)C(C)C)[C@@H](C)CC | 8.8 |
| CCCCCCCCCCCCCCCC(=O)NCCCC(=O)NCCCC[C@H](NC(=O)[C@H](C)NC(=O)[C@H](C)NC(=O)[C@H](CCC(N)=O)NC(=O)CNC(=O)[C@H](CCC(=O)O)NC(=O)[C@H](CC(C)C)NC(=O)[C@H](Cc1ccc(O)cc1)NC(=O)[C@H](CO)NC(=O)[C@H](CO)NC(=O)[C@@H](NC(=O)[C@H](CC(=O)O)NC(=O)[C@H](CO)NC(=O)[C@@H](NC(=O)[C@H](Cc1ccccc1)NC(=O)[C@@H](NC(=O)CNC(=O)[C@H](CCC(=O)O)NC(=O)[C@H](C)NC(=O)[C@@H](N)Cc1c[nH]cn1)[C@@H](C)O)[C@@H](C)O)C(C)C)C(=O)N[C@@H](CCC(=O)O)C(=O)N[C@@H](Cc1ccccc1)C(=O)N[C@H](C(=O)N[C@@H](C)C(=O)N[C@@H](Cc1c[nH]c2ccccc12)C(=O)N[C@@H](CC(C)C)C(=O)N[C@H](C(=O)N[C@@H](CCCN=C(N)N)C(=O)NCC(=O)N[C@@H](CCCN=C(N)N)C(=O)NCC(=O)O)C(C)C)[C@@H](C)CC | 31 |
